Converted amounts (≈) assume the structure as drawn.
Legend:
Assay type in all cases: functional
Enterococcus faecalis = assay: In Vitro antibacterial activity against (Ef) Enterococcus faecalis ATCC 29212
Summary of the method: (§1)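 Panel of standard ATCC strains plus modified strains: methicillin-resistant, hyperpermeable, β-lactamase-producing (TEM1, TEM2, SHV) and β-lactamase-lacking. MIC determined in Mueller Hinton 2 medium, inoculum 10⁴ cells/mL, incubated 24 h at 37 °C.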

Escherichia coli [1] = assay: In Vitro antibacterial activity against (Ec L) Escherichia coli […] strain; summary of the method: as §1
Escherichia coli [2] = assay: In Vitro antibacterial activity against (Ec SHV) Escherichia coli […] strain; summary of the method: as §1
Escherichia coli [3] = assay: In Vitro antibacterial activity against (Ec TEM1) Escherichia coli […] strain; summary of the method: as §1
Escherichia coli [4] = assay: In Vitro antibacterial activity against (Ec TEM2) Escherichia coli […] strain; summary of the method: as §1
Escherichia coli [5] = assay: In Vitro antibacterial activity against (Ec) Escherichia coli ATCC 25922; summary of the method: as §1
Pseudomonas aeruginosa [6] = assay: In Vitro antibacterial activity against (Pa G242) hyperpermeable Pseudomonas aeruginosa strain; summary of the method: as §1
Pseudomonas aeruginosa [7] = assay: In Vitro antibacterial activity against (Pa) hyperpermeable Pseudomonas aeruginosa […] strain; summary of the method: as §1
Pseudomonas aeruginosa [8] = assay: In Vitro antibacterial activity against(Pa) Pseudomonas aeruginosa ATCC 27853; summary of the method: as §1
Staphylococcus aureus [9] = assay: In vitro antibacterial activity against Sa MR(I) heterogeneous methicillin resistant Staphylococcus aureus
Summary of the method: (§2)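 MIC was determined in Mueller Hinton 2 medium with an inoculum of 10⁴ cells/mL and incubation for 24 h at 37 °C. Strains: Sa(I) is S. aureus ATCC 29213; Sa MR(I) is a heterogeneous methicillin-resistant S. aureus; Sa MR(II) is a homogeneous methicillin-resistant S. aureus.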

Staphylococcus aureus [10] = assay: In vitro antibacterial activity against Sa MR(II) homogeneous methicillin resistant Staphylococcus aureus; summary of the method: as §2
Staphylococcus aureus [11] = assay: In vitro antibacterial activity against Sa(I) Staphylococcus aureus ATCC 29213; summary of the method: as §2
Staphylococcus aureus [12] = assay: In vitro antibacterial activity against Sa(II) Staphylococcus aureus ATCC 25923; summary of the method: as §1
Escherichia coli [13] = assay: In Vitro antibacterial activity against (Ec DC2) hyperpermeable Escherichia coli strain; summary of the method: as §1

Question: What does the source list for `C[C@@H](O)[C@H]1C(=O)N2C(C(=O)O)=C(CSC(=S)N(C)CC(N)=O)S[C@H]12`?
Answer: MIC (Enterococcus faecalis): 8 µg/mL (≈ 20.4 µM); MIC (Escherichia coli [1]): 16 µg/mL (≈ 40.9 µM); MIC (Escherichia coli [2]): 16 µg/mL (≈ 40.9 µM); MIC (Escherichia coli [3]): 8 µg/mL (≈ 20.4 µM); MIC (Escherichia coli [4]): 8 µg/mL (≈ 20.4 µM); MIC (Escherichia coli [5]): 8 µg/mL (≈ 20.4 µM); MIC (Pseudomonas aeruginosa [6]): 8 µg/mL (≈ 20.4 µM); MIC (Pseudomonas aeruginosa [7]): 4 µg/mL (≈ 10.2 µM); MIC (Pseudomonas aeruginosa [8]): > 64 µg/mL; MIC (Staphylococcus aureus [9]): 0.03 µg/mL (≈ 0.0766 µM); MIC (Staphylococcus aureus [10]): 2 µg/mL (≈ 5.11 µM); MIC (Staphylococcus aureus [11]): 0.12 µg/mL (≈ 0.307 µM); MIC (Staphylococcus aureus [12]): 0.12 µg/mL (≈ 0.307 µM); MIC (Escherichia coli [13]): 0.5 µg/mL (≈ 1.28 µM)
